Assay outcomes deposited in PubChem BioAssay by The Scripps Research Institute Molecular Screening Center.
CHRM4 PAM – CHRM4 positive allosteric modulation | CHO-K1 hM4/Gqi5, Fluo-8 calcium fluorescence, ACh EC20; 0% = ACh EC20, 100% = maximal ACh | actives 0.4% (n = 360,000) | activation, % at 3 µM;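 active means activation above its plate's cutoff, the mean activation of sample wells plus 3 SD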
Target sequence (P08173 whole entry, looked up): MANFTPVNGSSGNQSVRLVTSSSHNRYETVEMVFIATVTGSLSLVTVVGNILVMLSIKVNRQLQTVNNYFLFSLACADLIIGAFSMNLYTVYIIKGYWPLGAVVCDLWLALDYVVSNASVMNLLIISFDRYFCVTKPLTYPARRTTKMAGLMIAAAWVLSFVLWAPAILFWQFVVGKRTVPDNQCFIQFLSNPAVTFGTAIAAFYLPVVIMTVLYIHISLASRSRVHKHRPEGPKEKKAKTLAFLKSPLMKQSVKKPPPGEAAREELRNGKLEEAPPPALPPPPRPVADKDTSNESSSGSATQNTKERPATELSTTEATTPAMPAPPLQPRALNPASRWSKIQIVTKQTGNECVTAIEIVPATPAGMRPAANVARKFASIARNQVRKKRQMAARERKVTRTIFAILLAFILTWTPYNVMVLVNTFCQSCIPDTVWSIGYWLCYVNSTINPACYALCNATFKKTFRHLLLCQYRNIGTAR
CHRM5 antagonist – CHRM5 antagonism in calcium assay | actives 0.59% (n = 360,000) | inhibition, % at 3 µM | CHO-hM5 cells, Fluo-8 calcium fluorescence, ACh EC80 | AID 624040 | P08912;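 active means inhibition above a per-plate cutoff, the mean of that plate's test compounds plus 3 SD, cut at about 27% in these data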
CHRM5 PAM – positive allosteric modulators of human muscarinic M5 receptor; P08912; CHO-K1 hM5, Fluo-8 calcium, ACh EC20 PAM; 0% = ACh EC20, 100% = ACh EC100; activation, % at 3 µM; actives 0.3% (n = 360,000); AID 624038;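 active means activation above the run cutoff, the mean activation of all test compounds plus 3 SD, cut at about 18% in these data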
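system = human M5 receptor in CHO-K1 cells | compound = one concentration, 3 µM final (nominal) | schedule = Post-acetylcholine fluorescence recording 140 s | signal = Fluo-8 calcium dye fluorescence, kinetic read | benchmarks = low control EC20 acetylcholine (0%), high control EC100 acetylcholine (100%) | repeats = singlicate, one well per test compound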
CHRM4 agonist – CHRM4 agonism in calcium assay. CHO-K1 hM4/Gqi5, Fluo-8 calcium fluorescence; vehicle 0%, full acetylcholine response 100%. activation, % at 3 µM. actives 0.14% (n = 360,000). AID 624127;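 active means activation above the run mean over all test wells plus 3 SD, cut at about 32% in these data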;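 further: peak over basal fluorescence ratio per well then scaled between controls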
CHRM5 agonist – agonists of human muscarinic M5 receptor (CHRM5); P08912; CHO-K1 hM5 cells, Fluo-8 calcium fluorescence; 0% DMSO wells, 100% maximal acetylcholine response; activation, % at 3 µM; actives 0.19% (n = 360,000);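 active means activation above the run's mean over test compounds plus 3 SD, cut at about 23% in these data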;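 further: signal is peak over basal fluorescence ratio across the kinetic read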
M4 antag – CHRM4 antagonism in calcium assay. inhibition, % at 3 µM. P08173. AID 624125. CHO-hM4 cells, ACh EC80, Fluo-8 calcium fluorescence. actives 0.73% (n = 360,000);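 active means inhibition above its plate's cutoff, the mean inhibition of sample wells plus 3 SD, cut at about 27% in these data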
Each line names hits and unclear results; the compound was inactive in the other large screens. Hits are enriched below; roughly 1.8% of the tested compounds scored in any of these assays.

COc1ccc(C2C(C(=O)N3CCN(C)CC3)c3ccccc3C(=O)N2C2CCCCC2)cc1 (stereo not drawn)	CHRM4 PAM 22, CHRM5 PAM 22
O=C(O)c1cccc(Nc2nc3ccccc3nc2NS(=O)(=O)c2cccs2)c1	CHRM4 PAM 18.1
COc1ccc(C(=O)NC(=S)NNC(=O)c2ccc(C)cc2)cc1	CHRM4 agonist 118, CHRM5 agonist 75
O=C(CNc1ccccc1N1CCCC1=O)Nc1cc(C(F)(F)F)ccc1-n1cncn1	none
CCN(CC#CCC(O)(c1ccccc1)C1CCCC1)C(C)C (stereo not drawn)	CHRM5 antagonist 83.5, M4 antag 92.3
COc1ccc(CC(=O)NCc2cccc(Cl)c2)cc1S(=O)(=O)N1CCOCC1	none
Nc1cccc(-c2csc(-n3ncc(C(=O)O)c3C(F)(F)F)n2)c1	CHRM4 PAM 17.0
COc1ccc2nc(S(=O)Cc3ncc(C)c(OC)c3C)[nH]c2c1 (stereo not drawn)	M4 antag 42
CN(C)C=Nc1c(Br)cc(Br)c2nonc12	CHRM5 agonist 24
COc1cccc(NC(=S)NC2CC(C)CC(C)(C)C2)c1 (stereo not drawn)	none
CCN(CC)c1ccc2c(Cl)c(Br)c(=O)oc2c1	CHRM5 antagonist 70.1, CHRM5 agonist 28.0, M4 antag 62.2
CC(C)NC(=O)C1(C)CN(S(C)(=O)=O)CC(=O)N1Cc1cccs1 (stereo not drawn)	CHRM4 PAM 25.1
CC[C@]1(C(=O)OC)[C@H]2C(=O)N(C)C(=O)[C@H]2[C@H]2CN=C(SCc3ccc(C(=O)OC)cc3)N21	none
O=c1[nH]c2ccccc2nc1/C=C(\O)c1cccs1	CHRM5 agonist 31.4
C=CCn1c2ccccc2c2nnc(SCC(N)=O)nc21	none
CC(C)C[C@H]1COc2cc(N3CC[C@H](O)C3)ccc2S(=O)(=O)N1	none
Cc1sc(NC(=S)NC(=O)CCc2ccccc2)c(C(N)=O)c1C	none
CC(C)N(CC#CCC(O)(c1ccccc1)C1CCCC1)CCO (stereo not drawn)	CHRM5 antagonist 46.8
C=CCN1CC(=O)N2Cc3[nH]c4ccccc4c3C[C@H]2C1=O	M4 antag 43
CCCOc1ccc(C(=O)NNC(=S)NC(=O)c2ccccc2)cc1	CHRM4 agonist 136, CHRM5 agonist 78, M4 antag 27
COCCNC(=S)N1CCN(c2cccc(C)c2C)CC1	CHRM5 antagonist 27.6
CC(OC(=O)c1cccc(S(=O)(=O)N2CCN(C)CC2)c1)C(=O)Nc1ccc(C(N)=O)cc1 (stereo not drawn)	none
CCN(CC(=O)Nc1cc(C)on1)CC(=O)Nc1ccccc1C(F)(F)F	none
COc1ccc2sc(-c3ccc(S(C)(=O)=O)cc3)c(C(=O)NCCc3c[nH]c4ccccc34)c2c1	M4 antag 34
O=C(COc1ccccc1)Nc1cccc(-c2nn[nH]n2)c1	none
COc1ccc2c(C)cc(=O)[nH]c2c1	CHRM4 PAM 23, CHRM5 PAM 40
COc1cc(/C=C/C(=O)c2ccc3c(c2)OCO3)cc(Cl)c1O	CHRM5 antagonist 33, CHRM4 agonist 125, CHRM5 agonist 50, M4 antag 32
CCc1nc2c(OCc3cccc(Cl)c3)cccn2c1N(C)C(C)=O	none
C/C(=N\NC(=O)CO/N=C(\C)c1cccs1)c1ccc(N)cc1	M4 antag 28.6
Cc1ccc2c(CC(=O)NC3CCS(=O)(=O)C3)coc2c1C (stereo not drawn)	CHRM4 PAM 18
CCOC(=O)C1(CCOc2ccccc2)CCN(Cc2ccc(OC)c(O)c2)CC1	none
CCOc1ccc(NC(=O)C2CCC(C)(C(=O)O)C2(C)C)cc1 (stereo not drawn)	none
O=C(c1ccc(-c2cc(Cl)ccc2Cl)o1)N1CCOCC1	CHRM5 PAM 19
c1cc(-c2cc3c(o2)CCCC3OCCN2CCOCC2)cs1 (stereo not drawn)	none
Cc1ccc(NC(=O)COc2ccc(N(C)S(=O)(=O)c3ccc(F)cc3)cc2)cc1	none
Cc1cccc(NC(=S)N(CCN(C)C)Cc2cc3cc(C)ccc3[nH]c2=O)c1	none
CC1(C)CC(=O)c2cc(C(=O)N3CCCC(C)(C)C3)c(=O)n(-c3ccccc3)c2C1	none
COc1ccc(C(=O)N2CCCCC2c2cc(C(=O)NCc3ccccc3)no2)cc1 (stereo not drawn)	none
CCOC(=O)c1ccc(NC(=S)NCCc2ccccc2)cc1	none
COc1cccc(/C=C2\C(=O)C(=O)c3ccccc32)c1	M4 antag 31
COC(=O)c1c(-c2cccc(OC)c2)csc1N	none
O=C(CCc1ccccc1)Nc1cccc(S(=O)(=O)N2CCOCC2)c1	none
Cn1c(=O)c2c(O)cc(=O)[nH]c2n(-c2ccccc2)c1=O	none
CC(=O)/C(C(=N)N1CCN(Cc2ccccc2)CC1)=C(\C)O	none
Clc1ccc(Sc2ccc(/C=N/n3cnnc3)o2)cc1	CHRM4 PAM 24
NC(=S)Nn1c(-c2ccccc2)nc2ccccc2c1=O	CHRM5 PAM 22.1
COc1ccc(N(CC(=O)NCCc2ccccc2)C(=O)c2csnn2)cc1OC	none
CCOC(=O)[C@H]1[C@H]2COc3ccccc3[C@@H]2N2C(=O)c3cc(OC)c(OC)cc3NC(=O)[C@@]12C	M4 antag 35.1
CCN1CCN(CCn2c(=S)[nH]c3cc4c(cc3c2=O)OCO4)CC1	CHRM5 antagonist 28.6
COc1cc(C=O)ccc1OC(=O)c1cccnc1	CHRM5 antagonist 30
O=C(NC1CC1)C1CCN(C2CCN(C(=O)/C=C/c3cccs3)CC2)CC1	CHRM5 antagonist 29.3, CHRM5 PAM 28.4
Cc1ccccc1Cn1nnc(C(=O)Nc2ccc3c(c2)OCCO3)c1N	none
COc1ccc(OCCOC(=O)c2cc(S(=O)(=O)N3CCOCC3)c(Cl)cc2Cl)cc1	none
CCC(C)(C#CCN1CCCCC1)OCCC#N (stereo not drawn)	CHRM5 antagonist 60.3, M4 antag 47.1
CCN(CC)CCCn1c(C)cc2c(c1=O)C(c1cc(OC)c(OC)cc1OC)C(C#N)=C(N)O2 (stereo not drawn)	M4 antag 30
O=S(=O)(NCC1CCC(NS(=O)(=O)c2c(F)cccc2F)CC1)c1ccc2c(c1)OCCO2 (stereo not drawn)	none
